This note sets out measurements from ChEMBL document CHEMBL1121617, “Antihypertensive ureidopiperidines” (1980).

For assay [1], the system named is Rattus norvegicus. The assay is described as follows: The percent fall in systolic blood pressure at 1.5 / 4 hr after peroral administration of 10 mg/kg in DOCA/saline hypertensive rats at 6 hr. The note with it: route oral. In kind it is functional, Artery. The method, boiled down: (§1)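 DOCA/saline hypertensive rats, four per group, dosed orally at 50, 25 or 10 mg/kg. Mean starting systolic pressure was recorded for each group. Systolic pressure was then read 2, 6 and 24 h after dosing and reported as percentage fall from the starting value.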

In assay [2] the test system is Rattus norvegicus. In words: Starting systolic blood pressure at dose of 25 mg/kg. The class given is functional, Artery. The method, boiled down:
as §1

Assay [3] deals with Rattus norvegicus. In words: The percent fall in systolic blood pressure at 1.5 / 4 hr after peroral administration of 25 mg/kg in DOCA/saline hypertensive rats at 6 hr. The conditions noted are these: route oral. In kind it is functional, Artery. In short, it runs like this: as §1
Assay [4] deals with Rattus norvegicus. In words: The percent fall in systolic blood pressure at 1.5 / 4 hr after peroral administration of 25 mg/kg in DOCA/saline hypertensive rats at 24 hr; Non significant, p>0.05. In kind it is functional, organism-based. The conditions noted are these: Artery, at 25 mg/kg. The arrangement: dose 25 mg/kg.
The subject of assay [5] is Rattus norvegicus. In words: The percent fall in systolic blood pressure at 1.5 / 4 h after peroral administration of 50 mg/kg in DOCA/saline hypertensive rats at 2 hr. In kind it is functional, Artery. The conditions noted are these: route oral.
In assay [6] the test system is Rattus norvegicus. The assay is described as follows: The percent fall in systolic blood pressure at 1.5 / 4 hr after peroral administration of 10 mg/kg in DOCA/saline hypertensive rats at 24 hr. In kind it is functional, Artery. The note with it: route oral.
In assay [7] the test system is Rattus norvegicus. In words: Starting systolic blood pressure at dose of 50 mg/kg in rat. In kind it is functional, Artery. In short, it runs like this: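 Mean systolic blood pressure before dosing for each group of four DOCA/saline hypertensive rats given 50 mg/kg orally. It indicates how far hypertension was established.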
For assay [8], the system named is Rattus norvegicus. In words: Starting systolic blood pressure at dose of 10 mg/kg. In kind it is functional, Artery. The method, boiled down:
as §1

For assay [9], the system named is Rattus norvegicus. The assay is described as follows: The percent fall in systolic blood pressure at 1.5 / 4 hr after peroral administration of 25 mg/kg in DOCA/saline hypertensive rats at 2 hr. The class given is functional, Artery. The note with it: route oral. In short, it runs like this:
as §1

Assay [10] concerns Rattus norvegicus. In words: The percent fall in systolic blood pressure at 1.5 / 4 hr after peroral administration of 10 mg/kg in DOCA/saline hypertensive rats at 2 hr. In kind it is functional, Artery. The conditions noted are these: route oral. In short, it runs like this:
as §1

In assay [11] the test system is Rattus norvegicus. The assay is described as follows: The percent fall in systolic blood pressure at 1.5 / 4 hr after peroral administration of 50 mg/kg in DOCA/saline hypertensive rats at 24 hr. The conditions noted are these: route oral. The class given is functional, Artery. The method, boiled down: as §1
Assay [12] deals with Rattus norvegicus. The assay is described as follows: The percent fall in systolic blood pressure at 1.5 / 4 hr after peroral administration of 50 mg/kg in DOCA/saline hypertensive rats at 6 hr. The class given is functional, Artery. The note with it: route oral.
For assay [13], the system named is Rattus norvegicus. The assay is described as follows: The percent fall in systolic blood pressure at 1.5 / 4 hr after peroral administration of 75 mg/kg in conscious renal hypertensive rats (RHR). In kind it is functional, Artery. The conditions noted are these: route oral. In short, it runs like this:
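Conscious renal hypertensive rats, four per group, dosed orally. Starting systolic pressures were 160–200 mmHg. Percentage fall in systolic pressure was taken at 1.5 and/or 4 h after dosing. Falls under 10% were scored as ±.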

The test system of assay [14] is Rattus norvegicus. In words: The percent fall in systolic blood pressure at 1.5 / 4 hr after peroral administration of 50 mg/kg in conscious renal hypertensive rats (RHR). The conditions noted are these: route oral. In kind it is functional, Artery. The method, boiled down:
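Conscious renal hypertensive rats, four per group, with starting systolic pressures of 160-200 mmHg, were given a single oral dose. The value is the percentage fall in systolic pressure at 1.5 h, 4 h, or both after dosing. Falls below 10% are reported as ±.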

The test system of assay [15] is Rattus norvegicus. In words: Percent fall in systolic blood pressure at 1.5 / 4 hr after peroral administration of 50 mg/kg in DOCA/saline hypertensive rats at 6 h; Non significant. The class given is functional, organism-based. The arrangement: dose 50 mg/kg. The conditions noted are these: Artery, at 50 mg/kg.
Assay [16] relates to Rattus norvegicus. The assay is described as follows: The percent fall in systolic blood pressure at 1.5 / 4 hr after peroral administration of 50 mg/kg in DOCA/saline hypertensive rats at 2 hr; Non significant. Details: dose 50 mg/kg. The note with it: Artery, at 50 mg/kg. The class given is functional, organism-based.
Assay [17] concerns Rattus norvegicus. In words: The percent fall in systolic blood pressure at 1.5 / 4 h after peroral administration of 50 mg/kg in conscious DOCA/saline hypertensive rats at 24 hr; Non significant. In kind it is functional, organism-based. Details: dose 50 mg/kg. The note with it: Artery, at 50 mg/kg. In short, it runs like this:
as §1

`O=C(NC(=O)c1cccs1)NC1CCN(CCCC(=O)c2ccc(F)cc2)CC1`: the Fall in the assay with Rattus norvegicus [1] was 36%; in the assay on Rattus norvegicus [3] it was 28%; in the assay on Rattus norvegicus [4], “Not significant”; in the assay with Rattus norvegicus [5] it was 49%; in the assay with Rattus norvegicus [6], 16%; in the assay on Rattus norvegicus [9], 35%. In addition, the Fall was 48% in the assay with Rattus norvegicus [10], 21% in the assay on Rattus norvegicus [11] and 45% with Rattus norvegicus [12]. In addition, the SP in the assay with Rattus norvegicus [2] is given as 174 mmHg; in the assay on Rattus norvegicus [7] it was 179 mmHg; with Rattus norvegicus [8], 171 mmHg.

The compound `Cc1cccc(C)c1NC(=O)NC1CCN(CCc2c[nH]c3ccccc23)CC1` returned an Activity in the assay on Rattus norvegicus [13] below 10.

Turning to `O=C(CCCN1CCC(NC(=S)Nc2ccccc2)CC1)c1ccccc1`, in the assay on Rattus norvegicus [14], the Activity is 20.

Consider `O=C(Nc1cccc(C(F)(F)F)c1)NC1CCN(CCc2c[nH]c3ccccc23)CC1`, for which the Fall result in the assay on Rattus norvegicus [15], in the assay on Rattus norvegicus [16] and in the assay with Rattus norvegicus [17] was “Not significant” in each case. In the assay on Rattus norvegicus [7], this compound came in with an SP of 208 mmHg.
